Laboratory results reported in ChEMBL document CHEMBL4477242, “Synthesis, structure and antimicrobial evaluation of a new gossypol triazole conjugates functionalized with aliphatic chains and benzyloxy groups” (2016).
Converted amounts (≈) assume the structure as drawn.

Tests used:
Fusarium acuminatum = assay: Antifungal activity against Fusarium acuminatum ATCC 46651 after 18 hrs by serial microdilution assay; format: functional; conditions: ATCC 46651, 18 h
Outline: (§1)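 Fungal strains tested by MIC determination, with miconazole run as the reference antifungal. The two Fusarium oxysporum formae speciales are isolates from plants (cabbage and tomatoes).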

Staphylococcus aureus [1] = assay: Antibacterial activity against methicillin-resistant Staphylococcus aureus 1 after 18 hrs by serial microdilution assay; format: functional; conditions: Staphylococcus aureus, 1, 18 h
[2] = test system: Fusarium oxysporum f. sp. lycopersici; assay: Antifungal activity against Fusarium oxysporum f. sp. lycopersici after 18 hrs by serial microdilution assay; format: functional; outline: as §1
Staphylococcus aureus [3] = assay: Antibacterial activity against Staphylococcus aureus ATCC 25923 after 18 hrs by serial microdilution assay; format: functional; conditions: ATCC 25923, 18 h
Streptococcus pneumoniae = assay: Antibacterial activity against Streptococcus pneumoniae ATCC 49619 after 18 hrs by serial microdilution assay; format: functional; conditions: ATCC 49619, 18 h
[4] = test system: Staphylococcus epidermidis; assay: Antibacterial activity against Staphylococcus epidermidis ATCC 12228 after 18 hrs by serial microdilution assay; format: functional; conditions: ATCC 12228, 18 h
Rhizopus stolonifer [5] = assay: Antifungal activity against Rhizopus stolonifer ATCC 56227b after 18 hrs by serial microdilution assay; format: functional; outline: as §1
Bacillus subtilis = assay: Antibacterial activity against Bacillus subtilis […] after 18 hrs by serial microdilution assay; format: functional
Staphylococcus aureus [6] = assay: Antibacterial activity against Staphylococcus aureus ATCC 6538 after 18 hrs by serial microdilution assay; format: functional; conditions: ATCC 6538, 18 h
Aspergillus fumigatus = assay: Antifungal activity against Aspergillus fumigatus ATCC 204305 after 18 hrs by serial microdilution assay; format: functional; conditions: ATCC 204305, 18 h; outline: as §1
Staphylococcus aureus [7] = assay: Antibacterial activity against methicillin-resistant Staphylococcus aureus 2 after 18 hrs by serial microdilution assay; format: functional; conditions: Staphylococcus aureus, 2, 18 h
[8] = Antifungal activity against Fusarium oxysporum f. sp. betae after 18 hrs by serial microdilution assay; format: functional; outline: as §1
Aspergillus brasiliensis = assay: Antifungal activity against Aspergillus brasiliensis ATCC 16404 after 18 hrs by serial microdilution assay; format: functional; conditions: ATCC 16404, 18 h; outline: as §1
[9] = test system: Staphylococcus epidermidis; assay: Antibacterial activity against Staphylococcus epidermidis ATCC 49134 after 18 hrs by serial microdilution assay; format: functional; conditions: ATCC 49134, 18 h
Micrococcus luteus = assay: Antibacterial activity against Micrococcus luteus ATCC 10240 after 18 hrs by serial microdilution assay; format: functional; conditions: ATCC 10240, 18 h
[10] = test system: Trichophyton mentagrophytes; assay: Antifungal activity against Trichophyton mentagrophytes ATCC 9533 after 18 hrs by serial microdilution assay; format: functional; conditions: ATCC 9533, 18 h; outline: as §1
Rhizopus stolonifer [11] = assay: Reduction in ergosterol content in Rhizopus stolonifer ATCC 56227 at 256 microg/ml by HPLC analysis; format: functional, organism-based; conditions: TDE = time-dependent effect
Outline: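 Treated fungal material was derivatised and its ergosterol measured by HPLC from the area of the ergosterol peak at Rt 8.26 min. Content is expressed as mg per 1 g dry fungal mass and followed over incubation time up to 96 h.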

Rhizopus stolonifer [12] = assay: Reduction in ergosterol content in Rhizopus stolonifer ATCC 56227 assessed per gram of dry fungi mass at 256 microg/ml incubated for 24 hrs measured after 24 to 96 hrs by HPLC analysis; format: functional
Outline: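 Ergosterol was quantified by HPLC in derivatized fungal material from treated cultures, using the peak area at a retention time of 8.26 min. Results are expressed as mg ergosterol per 1 g of dry fungal mass. Content was followed over incubation time, up to 96 h.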

SMILES	MIC (Fusarium acuminatum)	MIC (Staphylococcus aureus [1])	MIC [2]	MIC (Staphylococcus aureus [3])	MIC (Streptococcus pneumoniae)	MIC [4]	MIC (Rhizopus stolonifer [5])	MIC (Bacillus subtilis)	MIC (Staphylococcus aureus [6])	MIC (Aspergillus fumigatus)	MIC (Staphylococcus aureus [7])	MIC [8]	MIC (Aspergillus brasiliensis)	MIC [9]	MIC (Micrococcus luteus)	MIC [10]	Activity (Rhizopus stolonifer [11])	Activity (Rhizopus stolonifer [12])
CCCCCc1cn(CCN/C=C2\C(=O)C(O)=C(C(C)C)c3cc(C)c(-c4c(C)cc5c(c4O)/C(=C/NCCn4cc(CCCCC)nn4)C(=O)C(O)=C5C(C)C)c(O)c32)nn1	256 µg/mL (≈ 302 µM)	> 256 µg/mL	64 µg/mL (≈ 75.6 µM)	> 256 µg/mL	> 256 µg/mL	> 256 µg/mL	128 µg/mL (≈ 151 µM)	> 256 µg/mL	> 256 µg/mL	256 µg/mL (≈ 302 µM)	> 256 µg/mL	64 µg/mL (≈ 75.6 µM)	256 µg/mL (≈ 302 µM)	> 256 µg/mL	> 256 µg/mL	256 µg/mL (≈ 302 µM)		
CCCc1cn(CCN/C=C2\C(=O)C(O)=C(C(C)C)c3cc(C)c(-c4c(C)cc5c(c4O)/C(=C/NCCn4cc(CCC)nn4)C(=O)C(O)=C5C(C)C)c(O)c32)nn1	256 µg/mL (≈ 324 µM)	> 256 µg/mL	64 µg/mL (≈ 80.9 µM)	256 µg/mL (≈ 324 µM)	256 µg/mL (≈ 324 µM)	256 µg/mL (≈ 324 µM)	128 µg/mL (≈ 162 µM)	> 256 µg/mL	256 µg/mL (≈ 324 µM)	256 µg/mL (≈ 324 µM)	> 256 µg/mL	64 µg/mL (≈ 80.9 µM)	256 µg/mL (≈ 324 µM)	256 µg/mL (≈ 324 µM)	> 256 µg/mL	256 µg/mL (≈ 324 µM)		
CCCCc1cn(CCN/C=C2\C(=O)C(O)=C(C(C)C)c3cc(C)c(-c4c(C)cc5c(c4O)/C(=C/NCCn4cc(CCCC)nn4)C(=O)C(O)=C5C(C)C)c(O)c32)nn1	256 µg/mL (≈ 313 µM)	> 256 µg/mL	64 µg/mL (≈ 78.1 µM)	> 256 µg/mL	> 256 µg/mL	> 256 µg/mL	128 µg/mL (≈ 156 µM)	> 256 µg/mL	> 256 µg/mL	256 µg/mL (≈ 313 µM)	> 256 µg/mL	64 µg/mL (≈ 78.1 µM)	256 µg/mL (≈ 313 µM)	> 256 µg/mL	> 256 µg/mL	256 µg/mL (≈ 313 µM)		
CCCCCc1cn(CCCN/C=C2\C(=O)C(O)=C(C(C)C)c3cc(C)c(-c4c(C)cc5c(c4O)/C(=C/NCCCn4cc(CCCCC)nn4)C(=O)C(O)=C5C(C)C)c(O)c32)nn1	256 µg/mL (≈ 293 µM)	> 256 µg/mL	64 µg/mL (≈ 73.1 µM)	> 256 µg/mL	> 256 µg/mL	> 256 µg/mL	128 µg/mL (≈ 146 µM)	> 256 µg/mL	> 256 µg/mL	256 µg/mL (≈ 293 µM)	> 256 µg/mL	64 µg/mL (≈ 73.1 µM)	256 µg/mL (≈ 293 µM)	> 256 µg/mL	> 256 µg/mL	256 µg/mL (≈ 293 µM)		
Cc1cc2c(C(C)C)c(O)c(O)c(C=O)c2c(O)c1-c1c(C)cc2c(C(C)C)c(O)c(O)c(C=O)c2c1O [GOSSYPOL]	128 µg/mL (≈ 247 µM)	16 µg/mL (≈ 30.9 µM)	32 µg/mL (≈ 61.7 µM)	16 µg/mL (≈ 30.9 µM)	16 µg/mL (≈ 30.9 µM)	16 µg/mL (≈ 30.9 µM)	128 µg/mL (≈ 247 µM)	16 µg/mL (≈ 30.9 µM)	16 µg/mL (≈ 30.9 µM)	256 µg/mL (≈ 494 µM)	16 µg/mL (≈ 30.9 µM)	32 µg/mL (≈ 61.7 µM)	256 µg/mL (≈ 494 µM)	16 µg/mL (≈ 30.9 µM)	32 µg/mL (≈ 61.7 µM)	128 µg/mL (≈ 247 µM)	Tde	
Cc1cc2c(c(O)c1-c1c(C)cc3c(c1O)/C(=C/NCCCn1cc(COCc4ccccc4)nn1)C(=O)C(O)=C3C(C)C)/C(=C/NCCCn1cc(COCc3ccccc3)nn1)C(=O)C(O)=C2C(C)C			16 µg/mL (≈ 16.4 µM)									16 µg/mL (≈ 16.4 µM)						
CCCc1cn(CCCN/C=C2\C(=O)C(O)=C(C(C)C)c3cc(C)c(-c4c(C)cc5c(c4O)/C(=C/NCCCn4cc(CCC)nn4)C(=O)C(O)=C5C(C)C)c(O)c32)nn1			64 µg/mL (≈ 78.1 µM)									64 µg/mL (≈ 78.1 µM)						
Cc1cc2c(c(O)c1-c1c(C)cc3c(c1O)/C(=C/NCCn1cc(COCc4ccccc4)nn1)C(=O)C(O)=C3C(C)C)/C(=C/NCCn1cc(COCc3ccccc3)nn1)C(=O)C(O)=C2C(C)C	128 µg/mL (≈ 135 µM)	> 256 µg/mL	16 µg/mL (≈ 16.9 µM)	> 256 µg/mL	> 256 µg/mL	> 256 µg/mL	64 µg/mL (≈ 67.6 µM)	> 256 µg/mL	> 256 µg/mL	256 µg/mL (≈ 270 µM)	> 256 µg/mL	16 µg/mL (≈ 16.9 µM)	128 µg/mL (≈ 135 µM)	> 256 µg/mL	> 256 µg/mL	256 µg/mL (≈ 270 µM)	Tde	1 mg
CCCCc1cn(CCCN/C=C2\C(=O)C(O)=C(C(C)C)c3cc(C)c(-c4c(C)cc5c(c4O)/C(=C/NCCCn4cc(CCCC)nn4)C(=O)C(O)=C5C(C)C)c(O)c32)nn1	256 µg/mL (≈ 302 µM)	> 256 µg/mL	64 µg/mL (≈ 75.6 µM)	> 256 µg/mL	> 256 µg/mL	> 256 µg/mL	128 µg/mL (≈ 151 µM)	> 256 µg/mL	> 256 µg/mL	256 µg/mL (≈ 302 µM)	> 256 µg/mL	64 µg/mL (≈ 75.6 µM)	256 µg/mL (≈ 302 µM)	> 256 µg/mL	> 256 µg/mL	256 µg/mL (≈ 302 µM)		
Clc1ccc(COC(Cn2ccnc2)c2ccc(Cl)cc2Cl)c(Cl)c1 (stereo unspecified) [MICONAZOLE]			16 µg/mL (≈ 38.4 µM)									16 µg/mL (≈ 38.4 µM)						
